Screening results: PubChem, Broad Institute
Shown are actives, neighbours in structure and some others; about 2.5% of the full set was active somewhere.
EWS-Fli inh – EWS/Fli transcriptional activity inhibition; inhibition, % at 12.6 µM; AID 651661; 350,000 compounds, 0.67% hits; A673 NR0B1-luciferase reporter, viability-normalised;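 active = mean inhibition of at least 50% after viability correction, with every replicate also passing that limit; inconclusive = mean reaches 50% but only one of two replicates passes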;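 note: firefly luciferase signal divided by Alamar Blue viability fluorescence both relative to DMSO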
FN deposition inh – fibronectin deposition inhibition | inhibition, % at 12.6 µM | AID 743247 | AH1F fibroblasts, Alexa488-fibronectin deposition fluorescence, overnight | 350,000 compounds, 0.086% hits;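 active = mean inhibition across replicates of 30% or more, regardless of how many single replicates reach that level; inconclusive = mean under 30% yet at least half of replicates reach 30%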;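 note: positive control wells lacked labelled fibronectin entirely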
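Measured by – fluorescence 485/525 nm · System – AH1F fibroblast monolayer, labelled fibronectin deposition · Amount – 10000 cells per well · Buffer or medium – serum-reduced DMEM (2% serum) · Doses – single dose, pinned · Also added – fluorescent fibronectin at 24 nM final · Schedule – 1 h cell attachment, overnight exposure to compound and label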
MLL AF4-AF9 inh – MLL-AF4/AF9 protein interaction inhibition. inhibition, % at 10 µM. AlphaScreen, biotin-AF4 peptide binding to FLAG-AF9. AID 651704. P42568. 350,000 compounds, 0.47% hits;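 active = every replicate reaching a set inhibition limit, whatever the replicate mean, cut at about 25% in these data; inconclusive = mean inhibition reaches that limit but some replicates miss it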;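 note: 0% = plate neutral control median and 100% = total signal loss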
Target sequence (P42568 whole entry, looked up): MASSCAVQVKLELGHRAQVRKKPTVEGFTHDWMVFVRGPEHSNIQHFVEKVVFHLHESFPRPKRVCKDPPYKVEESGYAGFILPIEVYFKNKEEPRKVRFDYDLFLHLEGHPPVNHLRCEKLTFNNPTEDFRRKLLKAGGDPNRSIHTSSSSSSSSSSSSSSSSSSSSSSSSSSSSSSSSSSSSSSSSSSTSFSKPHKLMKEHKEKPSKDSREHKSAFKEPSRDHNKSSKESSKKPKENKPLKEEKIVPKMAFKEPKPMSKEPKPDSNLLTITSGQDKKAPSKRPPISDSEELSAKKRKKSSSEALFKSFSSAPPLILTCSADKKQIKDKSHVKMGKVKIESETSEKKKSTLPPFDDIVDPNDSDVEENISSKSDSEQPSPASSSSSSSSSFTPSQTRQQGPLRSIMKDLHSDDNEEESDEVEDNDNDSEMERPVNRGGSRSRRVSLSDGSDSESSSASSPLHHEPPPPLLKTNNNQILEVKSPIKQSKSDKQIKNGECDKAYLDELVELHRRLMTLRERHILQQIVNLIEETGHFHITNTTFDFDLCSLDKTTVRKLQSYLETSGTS
Env fusion inh – HIV envelope-mediated fusion inhibition. inhibition, % at 12.3 µM. AID 651610. 360,000 compounds, 1.1% hits. HeLa-JRFL Env/CEM21 cell fusion, luciferase;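 active = mean replicate inhibition score of at least 50 and every replicate individually at or above 50; inconclusive = only one of the two criteria met; inactive = mean below 50 and not all replicates reaching 50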;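 note: 0% = plate neutral controls and 100% = maraviroc near 300 nM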
PAX8 inh HTS – inhibitors of PAX8 transcriptional activity in RMG-I cells; 360,000 compounds, 1.2% hits; RMG-I TPO-luciferase reporter, SteadyGlo, 24 h; inhibition, % at 12.6 µM;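 active = mean replicate inhibition at least 60% with every replicate also reaching 60%; inconclusive = only one of the two criteria is met; inactive = mean below 60% and not all replicates reaching 60%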;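 note: luciferase light reporting Pax8 driven TPO promoter activity; plate controls were median of neutral control wells for no effect and mitoxantrone controls for full effect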
N-glyco inh – blocks N-linked glycosylation in D54 reporter cells | 360,000 compounds, 0.23% hits | reporter increase, % at 12.5 µM | D54 ERlucT glycosylation luciferase reporter, 24 h; percent of 100 nM tunicamycin response;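 active = mean luciferase reporter signal, scaled so untreated is 0 and the glycosylation-blocking control 100, at or above a set limit in every replicate; inconclusive = mean reaches the limit but not every replicate does; inactive = mean below the limit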;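 note: luciferase carries N-glycosylation sites so blocking glycosylation raises the light; 0% = median of neutral control wells and 100% = median of 100 nM tunicamycin wells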
Numbers without * were called inactive; u = inconclusive; x = no result given; ! = not active in a repeat; [ ] = another dose, or the depositor's remark.

SMILES	EWS-Fli inh	FN deposition inh	MLL AF4-AF9 inh	Env fusion inh	PAX8 inh HTS	N-glyco inh
C[C@H]1CN([C@@H](C)CO)C(=O)Cc2cc(NC(=O)CCN3CCOCC3)ccc2O[C@@H]1CN(C)Cc1ccc(-c2ccccc2)cc1	0.1	x	8.4	-11.8[16.7 µM]	x	x
C[C@H](CO)N1C[C@H](C)[C@H](CN(C)S(=O)(=O)c2ccc(F)cc2)Oc2ncc(C#Cc3cccc(F)c3)cc2C1=O	30.7	3.6	-1.3	22.8[16.7 µM]	x	x
CC(=O)NS(=O)(=O)c1ccc(NC(=O)COc2ccc(C(=O)c3ccccc3)cc2)cc1	2.8	-1.4	12.8	x	75.3*	3.3
C[C@H]1CN([C@@H](C)CO)C(=O)c2cccc(NS(C)(=O)=O)c2O[C@H]1CN(C)Cc1ccc2c(c1)OCO2	x	x	-2.3	11.4[16.7 µM]	-17.9	x
CC(C)(C)N1C(=O)[C@H]2[C@@H](c3ccc(Br)cc3)N3C(=O)N(c4cccc(Cl)c4)C(=O)[C@@]3(Cc3ccccc3)[C@H]2C1=O	-2.7	-3.1	-1.0	-0.1	19.0	6.4
O=C(C[C@@H]1CC[C@@H]2[C@H](COC[C@H](O)CN2Cc2cccc(F)c2)O1)NCC1CCCCC1	-45.4	7.9	1.5	x	-36.8	x
CCCC#Cc1ccc2c(c1)O[C@H](CN(C)C(=O)c1ccccn1)[C@H](C)CN([C@H](C)CO)S2(=O)=O	1.1	-3.9	1.7	6.5[16.7 µM]	x	x
C[C@H]1CN([C@@H](C)CO)C(=O)c2cccc(NC(=O)Nc3ccc(F)cc3)c2O[C@H]1CN(C)C(=O)Nc1ccc(C(F)(F)F)cc1	7.5	-8.3	-10.2	26.9[16.7 µM]	79.5*	x
O=c1c2ccccc2sn1-c1cc(S(=O)(=O)N2CCOCC2)ccc1N1CCOCC1	x	49.5*	x	-34.8	x	2.2
C[C@@H]1CN([C@@H](C)CO)C(=O)c2cc(-c3cncnc3)cnc2O[C@@H]1CN(C)C(=O)Cc1ccccc1	5.1	x	-8.3	12.9[16.7 µM]	-17.7	x
COC(=O)[C@@H]1[C@@H](CO)[C@@H]2Cn3c(ccc(-c4cccc(F)c4)c3=O)[C@@H]2N1CC1CCCC1	5.7	x	3.3	x	64.0*	x
C[C@@H]1CN([C@@H](C)CO)C(=O)c2cc(NC(=O)Nc3ccc(C(F)(F)F)cc3)ccc2O[C@H]1CN(C)C(=O)Nc1ccc(C(F)(F)F)cc1	20.9	x	-2.5	8.5[16.7 µM]	91.7*	x
COc1cc(CN2C[C@@H]3N[C@H](C2)C3c2ccc(-c3ccccc3C)cc2)cc(OC)c1 (stereo not given in full)	4.1	13.1	26.8*!	x	72.8*!	x
CCNC(=O)[C@@H]1[C@@H](CO)[C@@H]2Cn3c(cccc3=O)[C@H]1N2Cc1cc(F)ccc1F	-34.4	x	-4.4	x	x	x
COc1cc(C2C3=C(COC3=O)OC(C)(C)Oc3cc4c(cc32)OCO4)cc(OC)c1OC (stereo not given)	54.2*	-34.8	0.0	30.2	93.4*	13.6
O=C(C[C@@H]1CC[C@H]2[C@@H](COC[C@@H](O)CN2Cc2cccc(C(F)(F)F)c2)O1)NCc1ccc(F)cc1	27.9	-0.6	-0.8	x	97.7*	x
CCCN(CC1CC1)C(=O)CSc1ncnc2sc(C)c(C)c12	x	x	x	68.6*	x	0.5
Oc1ccc(C[C@H]2CNC(=S)N2CC2CCCN2C[C@H](Cc2ccc(O)cc2)N2C[C@H](Cc3ccc(O)cc3)N(CC3CCCCCC3)C2=S)cc1 (stereo not given in full)	41.9	x	-0.9	43.6	99.4*	-4.9
Cc1ccc(S(=O)(=O)N2CCCCC2)cc1C(=O)NCCC1=CCCCC1	12.0	-2.4	-0.2	72.5*	3.5	-2.1
C[C@@H]1CCCCO[C@H](CN(C)S(=O)(=O)c2ccc(F)cc2)[C@H](C)CN([C@H](C)CO)C(=O)c2cc(NS(=O)(=O)c3ccc(Cl)cc3)ccc2O1	6.0	-3.3	1.6	28.8[16.7 µM]	45.0	x
N#C/C(=C\c1ccc(F)c(F)c1)C(=O)NC1CCCCC1	3.2	-5.6	-2.4	-6.6	1.5	0.5
Cc1sc(N/N=C/c2ccco2)nc1-c1ccccc1	-62.9	-2.6	25.5*	-30.8	-26.8	-8.3
Clc1ccc(Cn2ncc3c(N4CCN(c5ccccc5)CC4)ncnc32)cc1	9.3	-1.9	0.1	36.1	102.1*	-4.1
COc1ccc2c3c(n(C)c2c1)[C@@H](CO)N(Cc1nccs1)CC31CN(C)C1	-0.3	x	4.3	x	x	x
COC(=O)c1c(-c2ccccc2)noc1C	1.5	3.2	-2.1	-9.3	1.2	0.0
Cc1oc2c(c(=O)c1C)C(=O)CC(c1ccccc1)C2 (stereo not given)	x	x	x	x	x	-1.7
C=CCSC(=C(C#N)C#N)c1cc2c([nH]1)CCCC2	x	x	x	x	x	40.4*
N#C[C@H]1[C@H](c2ccc(C#CC3CCCC3)cc2)[C@H](CO)N1C(=O)Nc1ccc(F)cc1	26.9	-10.9	0.3	29.9[16.7 µM]	55.0	x
Cn1cnc(S(=O)(=O)N2CC[C@@H]3[C@@H](CO)Nc4ccc(C#Cc5ccccc5F)cc4[C@@H]32)c1	-2.9	-8.4	16.4	5.3[16.7 µM]	x	x
Cc1ccc2nc(/C(C#N)=C/c3cn[nH]c3-c3ccc(F)cc3)[nH]c2c1	x	x	x	x	x	31.5*
